Structures are written as SMILES. Active and inactive are the calls of the source. The calls are words filed in the database; no cut-off is given here. Where only a bound is given, the exact number is not on record here.

Data set [1] concerns MIA PaCa-2. In words: Inhibition of chemoresistant human MIAPaCa2 cell proliferation after 48 hrs by MTT assay. It is filed as functional. An outline of the steps:
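MiaPaCa-2 cells in DMEM with 10% FBS seeded at 15 000/well and left to attach overnight. Medium replaced with fresh medium holding a range of concentrations, or medium alone; gemcitabine control. Incubated 48 h at 37 °C, 5% CO₂, and viable cells measured by MTT. Mean ± SE of three independent experiments.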

Data set [2] relates to MIA PaCa-2. In words: Inhibition of DNA synthesis in chemoresistant human MIAPaCa2 cells assessed as incorporation of [3H]thymidine into DNA after 4 hrs by liquid scintillation counting. It is filed as functional. An outline of the steps: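 MiaPaCa-2 cells seeded at 15 000/well and treated in exponential growth for 4 h, with gemcitabine as comparator. Then labelled with [³H]thymidine (10 μCi/mL) for 6 h at 37 °C, 5% CO₂. Cells harvested and incorporated radioactivity measured by liquid scintillation counting.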

Data set [3] has as its system Mus musculus. In words: Toxicity in nude mouse xenografted with human MIAPaCa2 cells assessed as weight loss at 150 mg/kg, ip administered measured after 3 weeks. Conditions: in vivo, 504 h.
Data set [4] concerns MIA PaCa-2. In words: Induction of apoptosis in chemoresistant human MIAPaCa2 cells assessed as increase in DNA/histone nucleosome release after 48 hrs by ELISA relative to control. In kind it is functional. A digest of the protocol:
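MiaPaCa-2 cells seeded at 15 000/well for 24 h, then treated or left untreated for 48 h. Cells lysed after centrifugation at 200g. Supernatant put on streptavidin plate with biotin anti-histone and peroxidase anti-DNA antibodies, 2 h at room temperature. After washes, substrate added for 20 min and read at 405 nm. Expressed as fold increase in absorbance over control; triplicate.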

Data set [5] relates to MIA PaCa-2. Put plainly: Induction of apoptosis in chemoresistant human MIAPaCa2 cells assessed as increase in cell accumulation at sub-G1/G0 phase after 48 hrs by FACS analysis relative to control. In kind it is functional. A digest of the protocol:
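MiaPaCa-2 cells treated 48 h, with untreated and gemcitabine controls. Cells trypsinized, PBS-washed and fixed overnight at 4 °C in cold 70% ethanol. Treated with RNase (500 μg/mL) and stained with propidium iodide (50 μg/mL). Sub-G1/G0 fraction read by flow cytometry on 10⁶ cells; triplicate.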

Data set [6] relates to MIA PaCa-2. In words: Inhibition of Hsp27 protein expression in chemoresistant human MIAPaCa2 cells by alexa fluor 488 staining-based immunofluorescence assay. It is filed as functional, cell-based. An outline of the steps: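 Treated and untreated MiaPaCa-2 cells fixed in 4% paraformaldehyde and permeabilized with 1% Triton. Incubated with mouse anti-Hsp27 monoclonal (1:500) overnight at 4 °C, blocked in BSA/PBS, then Alexa Fluor 488 secondary (1:750). Nuclei stained with DAPI for imaging.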

Data set [7] has as its system MIA PaCa-2. Put plainly: Inhibition of Hsp27 protein expression in chemoresistant human MIAPaCa2 cells after 48 hrs by Western blotting. In kind it is functional, cell-based. An outline of the steps:
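MiaPaCa-2 cells treated and harvested at 48 h. Lysates loaded at 15 μg protein and blotted with rabbit polyclonal anti-human Hsp27 (1:5000) and vinculin reference (1:2000). Detected by enhanced chemiluminescence and band intensities quantified against untreated control.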

In data set [8] the test system is MIA PaCa-2. Put plainly: Inhibition of Hsp27 mRNA expression in chemoresistant human MIAPaCa2 cells after 24 hrs by RT-PCR analysis. It is filed as functional. An outline of the steps: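 MiaPaCa-2 cells treated 24 h. Total RNA isolated by TRIzol and reverse-transcribed. SYBR Green real-time PCR run with Hsp27 primers: 45 cycles of 95 °C 5 s, 57 °C 6 s, 72 °C 12 s, followed by a melting curve. Normalized to 18S rRNA; each sample in triplicate.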

Data set [9] concerns Mus musculus. Put plainly: Toxicity in nude mouse xenografted with human MIAPaCa2 cells assessed as normal growth and behavior at 150 mg/kg, ip administered measured after 3 weeks. Conditions: in vivo, 504 h.
The test system of data set [10] is MIA PaCa-2. Put plainly: Induction of necrosis in chemoresistant human MIAPaCa2 cells assessed as cell membrane damage associated LDH release up to 300 um after 1 hr. It is filed as functional. A digest of the protocol: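 MiaPaCa-2 cells seeded at 15 000/well; 24 h later exposed to compound in DMSO for 1 h. LDH reaction mixture added 1:1 and incubated 10 min at 25 °C. Lysis buffer set as 100% release and medium as 0%. Result is released LDH over total cellular LDH; triplicate.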

The subject of data set [11] is MIA PaCa-2. In words: Induction of apoptosis in chemoresistant human MIAPaCa2 cells assessed as increase in caspase 3/7 activation after 48 hrs by […] relative to gemcitabine. In kind it is functional. A digest of the protocol: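 MiaPaCa-2 cells seeded at 15 000/well; 24 h later treated for 48 h, with gemcitabine and no-treatment controls. Apo-ONE homogeneous caspase-3/7 reagent added 1:1 to culture, containing fluorogenic Z-DEVD-R110 substrate. Incubated 30 min at room temperature, then fluorescence read. Triplicate.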

Data set [12] concerns MIA PaCa-2. Put plainly: Induction of apoptosis in chemoresistant human MIAPaCa2 cells assessed as increase in caspase 3/7 activation after 48 hrs […] relative to control. It is filed as functional.
For data set [13], the system named is MIA PaCa-2. In words: Antitumor activity against human MIAPaCa2 cells xenografted in nude mouse assessed as reduction in tumor volume at 150 mg/kg, ip administered measured after 3 weeks. On the set-up: scale not given: the % may be the effect or the level left. Conditions: route intraperitoneal.
In data set [14] the test system is MIA PaCa-2. In words: Induction of necrosis in chemoresistant human MIAPaCa2 cells up to 12 hrs by 7-aminoactinomycin D staining-based FACS analysis. In kind it is functional. A digest of the protocol:
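MiaPaCa-2 cells seeded at 500 000 per 6 cm dish and left overnight, then treated or left untreated for 3, 6 and 12 h. Stained with 7-AAD for 15 min at 25 °C, then read immediately by flow cytometry; triplicate.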

For `COC(=O)c1nc(C#Cc2ccc(C(F)(F)F)cc2)nn1[C@@H]1O[C@H](COC(C)=O)[C@@H](OC(C)=O)[C@H]1OC(C)=O`, the inhibition result in the data set with MIA PaCa-2 [1] is “inactive”.
`CCCCCC#Cc1nc(C(N)=O)n([C@@H]2O[C@H](CO)[C@@H](O)[C@H]2O)n1`: the inhibition result in the data set on MIA PaCa-2 [1] is “inactive”.
Turning to `Nc1ccn([C@@H]2O[C@H](CO)[C@@H](O)C2(F)F)c(=O)n1` [GEMCITABINE], the “inhibition (INH)” value in the data set on MIA PaCa-2 [1] is recorded as less than 30%; with MIA PaCa-2 [2] it was greater than 90%.
As for `CCCCCc1ccc(C#Cc2nc(C(N)=O)nn2[C@@H]2O[C@H](CO)[C@@H](O)[C@H]2O)cc1`, the inhibition result in the data set on MIA PaCa-2 [1] is “inactive”.
Regarding `CCCCCc1ccc(C#Cc2nc(C(N)=O)n([C@@H]3O[C@H](CO)[C@@H](O)[C@H]3O)n2)cc1`, the Activity entry with Mus musculus [3] is reported as “Non-toxic”; in the data set on Mus musculus [9] it was “Non-toxic”; with MIA PaCa-2 [10], less than 2%; with MIA PaCa-2 [13] it was 50%; in the data set on MIA PaCa-2 [14], less than 2%. The “fold change (FC)” value came out at 40 in the data set on MIA PaCa-2 [4], 14 in the data set on MIA PaCa-2 [5], 12 with MIA PaCa-2 [11] and 30 with MIA PaCa-2 [12]. The “inhibition (INH)” value in the data set with MIA PaCa-2 [1] and with MIA PaCa-2 [8] was 80% throughout. Further, the inhibition result in the data set with MIA PaCa-2 [6] and in the data set on MIA PaCa-2 [7] was “Active” throughout. Further, the inhibition result with MIA PaCa-2 [2] was “inactive”.
Regarding `CCCCCc1ccc(C#Cc2nc(C(=O)OC)n([C@@H]3O[C@H](COC(C)=O)[C@@H](OC(C)=O)[C@H]3OC(C)=O)n2)cc1`, the inhibition entry in the data set on MIA PaCa-2 [1] was “inactive”.
Turning to `Cc1ccc(C#Cc2nc(C(N)=O)n([C@@H]3O[C@H](CO)[C@@H](O)[C@H]3O)n2)cc1`, the inhibition entry in the data set with MIA PaCa-2 [1] is “inactive”.
Regarding `NC(=O)c1nc(C#Cc2ccc(C(F)(F)F)cc2)nn1[C@@H]1O[C@H](CO)[C@@H](O)[C@H]1O`, the inhibition result with MIA PaCa-2 [1] was “inactive”.
With `CCCCCc1ccc(-c2cn(-c3nc(C(N)=O)n([C@@H]4O[C@H](CO)[C@@H](O)[C@H]4O)n3)nn2)cc1`, the inhibition entry in the data set with MIA PaCa-2 [1] was “inactive”.
As for `CCCCCc1ccc(CCc2nc(C(N)=O)n([C@@H]3O[C@H](CO)[C@@H](O)[C@H]3O)n2)cc1`, the inhibition entry in the data set on MIA PaCa-2 [1] is “inactive”.
Consider `CCCCCc1ccc(C#Cc2nc(C(N)=O)n(COCCO)n2)cc1`, for which the inhibition result in the data set on MIA PaCa-2 [1] is “inactive”.
`CCCCCc1ccc(-c2nc(C(N)=O)n([C@@H]3O[C@H](CO)[C@@H](O)[C@H]3O)n2)cc1`: the inhibition result with MIA PaCa-2 [1] was “inactive”.
The same measure, in the same setting: the entry for `CCCc1ccc(C#Cc2nc(C(N)=O)n([C@@H]3O[C@H](CO)[C@@H](O)[C@H]3O)n2)cc1` is “inactive”.
